Test results reported in paper PMC8451882 (British Journal of Clinical Pharmacology, 2021).
Values joined by “and” are separate entries in the source; they are usually repeats but may differ in a detail not shown here. Equal entries are not always repeated.

Columns and labels:
Single ascending dose = format: in vivo, human
Method in brief: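 SAD study in healthy volunteers: micronised drug in hard-gelatine capsules without excipients, given orally after an overnight fast of at least 8 h (1, 3, 30, 100, 300, 600 mg), or 100 mg after a high-fat high-calorie breakfast. Plasma (K3EDTA) sampled 0.5–48 h after dosing and assayed by LC-MS/MS (1.00–1000 ng/mL). Parameters derived by noncompartmental analysis.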

[1] = Safety and tolerability, SAD study; format: in vivo, human; conditions: healthy volunteers, single oral dose up to 600 mg
Method in brief: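 First-in-human, single-centre, randomised, double-blind, placebo-controlled interleaved-cohort study: 17 healthy men and women in 2 cohorts with 4 periods each. Single oral doses from 1 to 600 mg given fasted, at least 14 days apart. Safety and tolerability assessed before and after dosing and at various time points.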

Multiple ascending dose = format: in vivo, human
Method in brief: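 MAD study in healthy men and women: oral doses of 50, 100 or 200 mg or placebo (6:3), given with food; first dose on day 1. Plasma (K3EDTA) sampled 0.5–48 h after the first dose. Test compound measured by liquid–liquid extraction and LC-MS/MS, calibration range 1.00–1000 ng/mL. Linearity judged from dose-normalised concentration–time profiles.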

[2] = Population compartmental PK model; format: in vivo, human
Method in brief: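 Pooled first-dose plasma concentrations (816 samples) from 39 healthy volunteers, SAD (fasted 1–600 mg; fed 100 mg) and MAD (fed 50–200 mg). Analysed in NONMEM 7.3 with ADVAN9 and first-order conditional estimation. 1- and 2-compartment models tested, with first-order absorption with or without lag time or transit compartments. IIV log-normal. Visual predictive checks used 500 simulations. Reported as estimate (% RSE).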

metabolic enzyme = assay: In vitro enzymology studies, time-dependent metabolic enzyme inhibition; format: in vitro ADME; conditions: RO5459072 and its metabolites; data held on files at Roche
cathepsin‐S = assay: Inhibition of cathepsin-S enzyme activity throughout the dosing interval; format: in vivo, human; conditions: 50 mg dose
human P‐gp = human P‐gp (Homo sapiens, UniProt P08183); assay: In vitro P-gp transport studies; format: in vitro ADME; conditions: up to RO5459072 concentrations of 100 μM; data held on files at Roche
Sequence of human P‐gp (P08183 whole entry): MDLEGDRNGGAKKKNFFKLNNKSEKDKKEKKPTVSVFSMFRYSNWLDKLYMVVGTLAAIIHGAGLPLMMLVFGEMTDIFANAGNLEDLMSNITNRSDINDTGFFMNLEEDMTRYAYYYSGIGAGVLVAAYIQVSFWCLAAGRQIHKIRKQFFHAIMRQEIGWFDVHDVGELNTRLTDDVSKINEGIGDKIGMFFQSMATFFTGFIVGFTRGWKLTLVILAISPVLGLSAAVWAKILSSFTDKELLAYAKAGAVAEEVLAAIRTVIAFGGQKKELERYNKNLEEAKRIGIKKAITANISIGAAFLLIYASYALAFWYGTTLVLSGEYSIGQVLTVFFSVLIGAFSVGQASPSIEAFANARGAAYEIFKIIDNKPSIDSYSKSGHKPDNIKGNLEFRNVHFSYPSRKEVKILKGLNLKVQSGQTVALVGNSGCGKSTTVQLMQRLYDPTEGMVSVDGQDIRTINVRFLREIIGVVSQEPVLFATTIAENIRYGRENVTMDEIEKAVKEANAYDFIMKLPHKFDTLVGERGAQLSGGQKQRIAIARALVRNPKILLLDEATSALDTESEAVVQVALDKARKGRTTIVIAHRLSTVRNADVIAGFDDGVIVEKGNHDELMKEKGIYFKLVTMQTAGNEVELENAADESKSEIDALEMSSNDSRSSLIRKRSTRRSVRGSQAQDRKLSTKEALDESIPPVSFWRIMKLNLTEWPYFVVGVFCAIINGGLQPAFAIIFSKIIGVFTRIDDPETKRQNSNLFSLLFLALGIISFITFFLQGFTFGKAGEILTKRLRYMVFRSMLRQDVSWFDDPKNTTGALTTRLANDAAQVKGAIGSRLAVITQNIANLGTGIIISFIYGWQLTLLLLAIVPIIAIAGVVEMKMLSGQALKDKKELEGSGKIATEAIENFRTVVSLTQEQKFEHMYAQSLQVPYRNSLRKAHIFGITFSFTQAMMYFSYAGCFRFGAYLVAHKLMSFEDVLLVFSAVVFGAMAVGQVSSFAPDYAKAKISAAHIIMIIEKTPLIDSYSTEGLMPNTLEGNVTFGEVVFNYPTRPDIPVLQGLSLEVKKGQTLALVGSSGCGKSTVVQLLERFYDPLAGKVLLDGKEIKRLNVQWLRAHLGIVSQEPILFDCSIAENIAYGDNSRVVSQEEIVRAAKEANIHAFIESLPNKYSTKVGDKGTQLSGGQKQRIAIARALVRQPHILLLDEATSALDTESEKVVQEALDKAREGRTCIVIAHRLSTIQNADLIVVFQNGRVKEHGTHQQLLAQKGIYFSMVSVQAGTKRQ

Solubility = format: physicochemical
[3] = Excretion after intravenous dose in rats; format: in vivo; conditions: data held on files at Roche
[4] = Safety and tolerability, MAD study; format: in vivo, human; conditions: healthy volunteers, doses up to 200 mg BID for 7 days
Method in brief: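 Single-centre, randomised, double-blind, placebo-controlled MAD study: 22 healthy men and women dosed with food, single dose on day 1, then BID (50, 100, 200 mg) or OD (100 mg) on days 3–9. Active and placebo assigned 6:3. Safety and tolerability assessed before and after dosing and at various time points.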

[5] = BCS/BDDCS classification and permeability; format: physicochemical
[6] = interindividual variability, CV% (% RSE) [shrinkage]

For Cn1cc(-c2ccc(S(=O)(=O)[C@@H]3C[C@@H](C(=O)NC4(C#N)CC4)N(C(=O)C4(C(F)(F)F)CC4)C3)c(C(F)(F)F)c2)cn1 [RO5459072], the Tmax (Single ascending dose; both, human, plasma, oral, 100 mg, Tmax, fed) was 5 h, the half-life (Single ascending dose; both, human, plasma, oral, 600 mg, noncompartmental analysis apparent terminal half-life, fasted, highest doses between 100 and 600 mg) was 13 to 16 h and the “increase in systemic exposure with dose” value (Single ascending dose; fasted, doses <10 mg) was “more than dose proportional”. For the same compound, the “increase in systemic exposure with dose” value (Single ascending dose; fasted, doses >30 mg) was “less than dose proportional”, the “Tmax delay fed versus fasted” value (Single ascending dose; fed later than fasted) was “approximately 1 hour” and the “decrease of estimated average half-life by food (noncompartmental analysis)” value (Single ascending dose; fed versus fasted) was “approximately 4 hours”. For the same compound, the tolerability [1] was “similarly tolerated to placebo”, the half-life (Multiple ascending dose; both, human, plasma, oral, average estimated terminal half-lives, fed, 50 mg, 100 mg, 200 mg doses) was 8 to 10 h and the PK linearity (Multiple ascending dose; fed condition from 50 to 100 mg) was “linear”. The “CL/F, apparent total clearance” value ([2]; fasted and fed conditions, estimate (% RSE)) was 9.38 (3.65) L h^−1, the “kaFaPI, first-order absorption rate constant of the proximal intestine” value ([2]; fasted, doses > 3 mg (10 to 600 mg), estimate (% RSE)) was 2.05 h^−1 and 2.05 (6.29) h^−1 and the “kaFaDI, first-order absorption rate constant of the distal intestine” value ([2]; fasted, doses > 3 mg, estimate (% RSE)) was 0.065 h^−1 and 0.065 (9.31) h^−1. For the same compound, the “apparent fraction of the total dose absorbed from the distal intestine” value ([2]; fasted, on average for doses between 10 and 600 mg) was ~ 16%, the “IIV of D50” value [2, 6] was 38.5% (27.3) [40.9%] CV% and the “IIV of FFaDI” value [2, 6] was 32.1% (38.9) [41.0%] CV%. For the same compound, the “IIV of Vc/F” value [2, 6] was 24.0% (15.0) [14.6%] CV%, the “IIV of kaFaPI for doses > 3 mg” value [2, 6] was 33.8% (13.8) [2.44%] CV% and the “IIV of kaFe” value [2, 6] was 39.2% (14.8) [4.21%] CV%. For the same compound, the “time-dependent metabolic enzyme inhibition” value (metabolic enzyme) was “absence”, the “inhibition of cathepsin-S enzyme activity in average throughout the dosing interval” value (cathepsin‐S) was “about 93%” and the “saturability of human P-gp” value (human P‐gp) was “not saturable”. For the same compound, the solubility (Solubility) was under 20 µg/mL, the “fraction of dose found unchanged in the faeces” value [3] was 50% and the tolerability [4] was “tolerated similarly to placebo”. The “Biopharmaceutics Classification System class” value [5] was 2 and the permeability [5] was “highly permeable”.
